# Key:
# [1] = test system: HBV (genotype D); experiment: HBV infection assay in HepG2-hNTCP-C4 cells; assay type: cell-based, hepatitis B virus; conditions: same concentration conditions (40 and 100 μM)
# In short: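 HepG2-hNTCP-C4 cells were inoculated with genotype D HBV from Hep38.7-Tet culture supernatant at 6000 GEq/cell in 4% PEG8000. Test compound (8 μM), preS1 peptide (100 nM) or DMSO 0.16% was present for 16 h. Cells were washed and cultured 12 more days without compound. On day 13, supernatant HBs was measured by ELISA and intracellular HBc by immunofluorescence with image quantification. MTT viability was run in parallel.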
# [2] = target: T1, NTCP (Homo sapiens, UniProt Q14973); experiment: NTCP transporter assay; assay type: cell-based; conditions: HepG2-hNTCP-C4 cells, sulfobromophthalein 40 and 100 μM
# T1 sequence (Q14973 1-349): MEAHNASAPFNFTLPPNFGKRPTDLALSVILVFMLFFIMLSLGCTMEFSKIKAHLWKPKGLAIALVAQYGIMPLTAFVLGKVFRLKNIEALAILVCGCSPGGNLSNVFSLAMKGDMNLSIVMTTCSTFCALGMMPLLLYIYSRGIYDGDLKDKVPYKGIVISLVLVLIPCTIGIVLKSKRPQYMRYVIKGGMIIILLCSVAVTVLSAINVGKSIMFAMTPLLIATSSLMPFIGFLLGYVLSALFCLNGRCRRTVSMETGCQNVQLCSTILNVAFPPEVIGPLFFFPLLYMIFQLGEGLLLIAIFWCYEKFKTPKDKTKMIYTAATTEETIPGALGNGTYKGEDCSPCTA
# [3] = test system: HBV replication; experiment: HBV replication assay in HepG2.2.15.7 cells; assay type: cell-based, hepatitis B virus; conditions: six days, ETV 1 μM, CsA and its derivatives 8 μM
# In short: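 HepG2.2.15.7 cells support HBV replication but not entry. They were treated for six days with test compound (8 μM), entecavir 1 μM as positive control, or DMSO 0.16%. HBV DNA released into the culture supernatant was then quantified by real-time PCR.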
Structure (SMILES),HBV infection [1],bile acid uptake in sodium-containing condition [2],HBV DNA released into the culture supernatant [3]
"O=C1OC(c2ccc(O)c(S(=O)(=O)O)c2)(c2ccc(O)c(S(=O)(=O)O)c2)c2c(Br)c(Br)c(Br)c(Br)c21 [sulfobromophthalein, Sulfobromophthalein]",did not inhibit HBV infection,impaired the bile acid uptake,–
C=C1[C@H](CO)[C@@H](O)C[C@@H]1n1cnc2c(=O)[nH]c(N)nc21 [entecavir],–,–,significantly reduced

# — article PMC7172969 (Journal of Hepatology, 2016)
